The target in test [1] is T1, Serine/threonine-protein kinase ICK (Homo sapiens) (UniProt Q9UPZ9).
T1 sequence (whole entry): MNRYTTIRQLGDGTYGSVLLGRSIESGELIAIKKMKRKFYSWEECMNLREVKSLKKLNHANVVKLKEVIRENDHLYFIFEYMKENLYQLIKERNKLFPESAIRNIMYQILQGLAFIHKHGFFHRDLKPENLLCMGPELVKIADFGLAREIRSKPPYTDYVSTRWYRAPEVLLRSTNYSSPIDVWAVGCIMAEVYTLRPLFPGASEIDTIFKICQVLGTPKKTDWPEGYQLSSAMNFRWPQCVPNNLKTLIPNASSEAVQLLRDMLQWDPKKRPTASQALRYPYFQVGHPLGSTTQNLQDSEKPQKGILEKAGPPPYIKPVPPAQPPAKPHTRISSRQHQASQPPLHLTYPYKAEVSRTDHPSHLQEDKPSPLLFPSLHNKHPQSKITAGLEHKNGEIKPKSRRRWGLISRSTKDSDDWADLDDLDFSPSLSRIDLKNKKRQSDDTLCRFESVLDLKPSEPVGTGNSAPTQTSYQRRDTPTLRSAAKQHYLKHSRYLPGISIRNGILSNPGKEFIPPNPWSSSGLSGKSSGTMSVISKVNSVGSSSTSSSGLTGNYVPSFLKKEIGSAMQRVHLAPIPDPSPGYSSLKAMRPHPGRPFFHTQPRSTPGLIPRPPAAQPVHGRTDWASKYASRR
Nature of the test: Inhibition of ICK at 1 uM.

Test [2] addresses Serine/threonine-protein kinase MARK2 (Homo sapiens) (UniProt Q7KZI7). Nature of the test: Inhibition of MARK2 at 1 uM. The method, boiled down:
(§1)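 Kinase-panel screen using KINOMEscan technology, with 250–400 kinases per panel. Each compound was tested at a single concentration, and inhibition of each kinase was recorded. Selectivity was summarised as S(90), the fraction of kinases inhibited by more than 90%.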

In test [3] the target is Serine/threonine-protein kinase 24 (Homo sapiens) (UniProt Q9Y6E0). The test can be described thus: Inhibition of MST3 at 1 uM.
The test system of test [4] is Tyrosine-protein kinase ABL1 (Homo sapiens), P00519 [H396P]. Nature of the test: Inhibition of ABL1 H396P mutant at 1 uM. The method, boiled down: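 Ambit KINOMEscan screen at a single concentration across a 250–400 kinase panel, recorded as percent inhibition. Selectivity was expressed as S(90), the fraction of kinases inhibited >90%.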
The target in test [5] is Bone morphogenetic protein receptor type-1B (Homo sapiens) (UniProt O00238). Nature of the test: Inhibition of BMPR1B at 1 uM.
The target of test [6] is Cyclin-dependent kinase 8 (Homo sapiens) (UniProt P49336). Nature of the test: Inhibition of CDK8 at 1 uM.
The target in test [7] is T2, Interleukin-1 receptor-associated kinase 3 (Homo sapiens) (UniProt Q9Y616).
T2 sequence (whole entry): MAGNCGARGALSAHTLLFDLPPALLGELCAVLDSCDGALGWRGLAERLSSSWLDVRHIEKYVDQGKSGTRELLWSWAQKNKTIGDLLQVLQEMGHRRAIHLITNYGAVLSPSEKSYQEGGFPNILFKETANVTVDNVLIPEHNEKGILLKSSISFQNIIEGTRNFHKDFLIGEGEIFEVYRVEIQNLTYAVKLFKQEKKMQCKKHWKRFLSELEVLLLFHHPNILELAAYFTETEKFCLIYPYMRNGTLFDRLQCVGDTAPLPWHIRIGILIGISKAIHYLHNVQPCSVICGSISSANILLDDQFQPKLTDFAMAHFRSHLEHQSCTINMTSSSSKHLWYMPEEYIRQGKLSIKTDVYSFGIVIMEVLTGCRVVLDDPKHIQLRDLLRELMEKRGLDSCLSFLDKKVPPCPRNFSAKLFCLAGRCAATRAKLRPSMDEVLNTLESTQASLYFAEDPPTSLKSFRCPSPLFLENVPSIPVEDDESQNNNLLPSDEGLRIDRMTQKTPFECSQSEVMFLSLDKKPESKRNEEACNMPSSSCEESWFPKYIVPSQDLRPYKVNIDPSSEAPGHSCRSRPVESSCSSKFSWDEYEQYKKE
Nature of the test: Inhibition of IRAK3 at 1 uM. The method, boiled down: (§2)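 Single-concentration screen on the Ambit KINOMEscan platform, run against a panel of 250–400 kinases. Per-kinase inhibition was also summarized as S(90), the fraction of kinases inhibited by more than 90%.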

Test [8] deals with Tyrosine-protein kinase Fer (Homo sapiens) (UniProt P16591). Nature of the test: Inhibition of FER at 1 uM. The method, boiled down: (§3)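 Single-concentration screen using Ambit Bioscience KINOMEscan technology across a panel of 250–400 kinases. Per-kinase inhibition from this screen was summarized as S(90), the fraction of kinases inhibited by more than 90%.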
The subject of test [9] is Mast/stem cell growth factor receptor Kit (Homo sapiens), P10721 [V559D,V654A]. Nature of the test: Inhibition of KIT V559D,V654A mutant at 1 uM. The method, boiled down: as §2
In test [10] the target is Mitogen-activated protein kinase kinase kinase kinase 1 (Homo sapiens) (UniProt Q92918). Nature of the test: Inhibition of HPK1 at 1 uM.
The target of test [11] is STE20/SPS1-related proline-alanine-rich protein kinase (Homo sapiens) (UniProt Q9UEW8). Nature of the test: Inhibition of STK39 at 1 uM.
For test [12], the target named is Tyrosine-protein kinase CSK (Homo sapiens) (UniProt P41240). Nature of the test: Inhibition of CSK at 1 uM. The essentials:
as §3

In test [13] the target is Ephrin type-A receptor 4 (Homo sapiens) (UniProt P54764). Nature of the test: Inhibition of EPHA4 at 1 uM. The essentials:
as §3

The target of test [14] is T3, Rhodopsin kinase GRK7 (Homo sapiens) (UniProt Q8WTQ7).
T3 sequence (whole entry): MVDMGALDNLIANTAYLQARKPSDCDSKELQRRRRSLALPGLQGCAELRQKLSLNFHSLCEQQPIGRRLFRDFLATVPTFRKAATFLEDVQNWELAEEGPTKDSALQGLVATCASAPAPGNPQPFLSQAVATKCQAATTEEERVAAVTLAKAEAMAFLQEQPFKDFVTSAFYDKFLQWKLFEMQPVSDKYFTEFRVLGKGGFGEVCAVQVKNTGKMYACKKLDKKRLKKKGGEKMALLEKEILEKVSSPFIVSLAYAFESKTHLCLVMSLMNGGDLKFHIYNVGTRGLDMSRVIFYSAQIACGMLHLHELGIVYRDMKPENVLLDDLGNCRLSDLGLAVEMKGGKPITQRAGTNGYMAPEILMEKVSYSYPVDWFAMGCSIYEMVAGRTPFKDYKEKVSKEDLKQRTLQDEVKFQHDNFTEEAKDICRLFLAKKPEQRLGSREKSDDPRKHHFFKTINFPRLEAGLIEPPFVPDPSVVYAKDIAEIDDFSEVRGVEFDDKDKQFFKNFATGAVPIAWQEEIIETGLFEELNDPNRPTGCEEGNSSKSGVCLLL
Nature of the test: Inhibition of GRK7 at 1 uM.

Test [15] concerns the target Serine/threonine-protein kinase PLK1 (Homo sapiens) (UniProt P53350). The test can be described thus: Inhibition of PLK1 at 1 uM.
The target in test [16] is Serine/threonine-protein kinase MRCK alpha (Homo sapiens) (UniProt Q5VT25). Nature of the test: Inhibition of MRCKA at 1 uM. The essentials: as §1
The target of test [17] is Tyrosine-protein kinase receptor Tie-1 (Homo sapiens) (UniProt P35590). Nature of the test: Inhibition of TIE1 at 1 uM.
Sequence of Tyrosine-protein kinase receptor Tie-1 (Homo sapiens) (P35590 whole entry): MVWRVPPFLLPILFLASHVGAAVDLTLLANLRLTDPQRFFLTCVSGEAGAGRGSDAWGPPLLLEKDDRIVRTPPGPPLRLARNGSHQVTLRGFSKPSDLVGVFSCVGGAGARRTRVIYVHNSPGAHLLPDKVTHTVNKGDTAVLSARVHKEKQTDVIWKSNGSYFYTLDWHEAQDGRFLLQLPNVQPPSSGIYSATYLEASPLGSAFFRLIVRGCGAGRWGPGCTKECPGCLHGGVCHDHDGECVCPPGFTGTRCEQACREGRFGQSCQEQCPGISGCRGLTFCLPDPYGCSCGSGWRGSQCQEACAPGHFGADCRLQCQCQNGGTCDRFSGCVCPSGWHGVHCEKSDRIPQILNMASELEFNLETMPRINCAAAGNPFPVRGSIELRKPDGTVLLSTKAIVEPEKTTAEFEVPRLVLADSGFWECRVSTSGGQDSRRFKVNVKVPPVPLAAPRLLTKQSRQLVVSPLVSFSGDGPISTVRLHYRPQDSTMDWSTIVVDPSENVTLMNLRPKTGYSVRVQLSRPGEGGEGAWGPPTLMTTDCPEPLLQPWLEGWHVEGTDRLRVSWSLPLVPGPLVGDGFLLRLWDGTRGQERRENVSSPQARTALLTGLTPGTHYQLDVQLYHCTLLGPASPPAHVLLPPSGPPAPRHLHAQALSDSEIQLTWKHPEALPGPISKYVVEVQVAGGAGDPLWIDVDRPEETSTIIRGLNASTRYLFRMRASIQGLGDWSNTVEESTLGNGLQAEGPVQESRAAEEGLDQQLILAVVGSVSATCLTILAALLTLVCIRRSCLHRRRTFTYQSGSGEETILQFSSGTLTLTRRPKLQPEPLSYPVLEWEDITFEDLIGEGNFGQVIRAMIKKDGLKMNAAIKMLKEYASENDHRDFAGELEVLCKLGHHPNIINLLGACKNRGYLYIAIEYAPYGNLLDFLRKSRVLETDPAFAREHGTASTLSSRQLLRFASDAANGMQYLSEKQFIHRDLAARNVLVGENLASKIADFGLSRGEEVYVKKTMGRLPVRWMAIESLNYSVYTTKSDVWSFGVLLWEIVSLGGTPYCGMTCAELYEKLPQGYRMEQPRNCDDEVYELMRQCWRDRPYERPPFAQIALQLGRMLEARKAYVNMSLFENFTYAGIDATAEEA

Sequence of Ephrin type-A receptor 4 (Homo sapiens) (P54764 whole entry): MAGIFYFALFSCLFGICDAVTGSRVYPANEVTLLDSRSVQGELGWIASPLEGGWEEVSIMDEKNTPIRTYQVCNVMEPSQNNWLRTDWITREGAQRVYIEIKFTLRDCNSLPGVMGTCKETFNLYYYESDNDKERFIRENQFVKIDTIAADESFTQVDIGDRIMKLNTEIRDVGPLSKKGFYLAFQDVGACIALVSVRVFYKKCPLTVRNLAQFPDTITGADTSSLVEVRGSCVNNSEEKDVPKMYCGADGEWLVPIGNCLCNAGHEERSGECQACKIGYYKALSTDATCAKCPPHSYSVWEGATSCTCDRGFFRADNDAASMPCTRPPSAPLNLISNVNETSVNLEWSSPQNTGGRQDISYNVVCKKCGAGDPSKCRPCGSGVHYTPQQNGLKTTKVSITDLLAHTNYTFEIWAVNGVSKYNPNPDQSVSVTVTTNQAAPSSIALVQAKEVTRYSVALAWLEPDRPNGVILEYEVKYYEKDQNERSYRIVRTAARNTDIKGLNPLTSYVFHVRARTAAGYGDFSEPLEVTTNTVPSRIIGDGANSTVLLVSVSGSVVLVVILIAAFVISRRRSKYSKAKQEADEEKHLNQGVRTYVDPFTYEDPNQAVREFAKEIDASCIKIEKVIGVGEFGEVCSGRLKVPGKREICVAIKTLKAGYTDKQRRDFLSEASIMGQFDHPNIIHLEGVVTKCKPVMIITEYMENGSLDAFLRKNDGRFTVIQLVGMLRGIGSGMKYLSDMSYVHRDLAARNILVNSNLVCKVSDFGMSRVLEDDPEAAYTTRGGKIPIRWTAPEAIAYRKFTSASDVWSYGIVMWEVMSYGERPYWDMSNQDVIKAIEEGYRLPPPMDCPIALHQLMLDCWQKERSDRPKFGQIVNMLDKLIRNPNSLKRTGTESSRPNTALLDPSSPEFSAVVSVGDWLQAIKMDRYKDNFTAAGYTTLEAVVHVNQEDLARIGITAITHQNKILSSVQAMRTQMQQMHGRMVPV
Sequence of Tyrosine-protein kinase CSK (Homo sapiens) (P41240 2-450 limits assumed): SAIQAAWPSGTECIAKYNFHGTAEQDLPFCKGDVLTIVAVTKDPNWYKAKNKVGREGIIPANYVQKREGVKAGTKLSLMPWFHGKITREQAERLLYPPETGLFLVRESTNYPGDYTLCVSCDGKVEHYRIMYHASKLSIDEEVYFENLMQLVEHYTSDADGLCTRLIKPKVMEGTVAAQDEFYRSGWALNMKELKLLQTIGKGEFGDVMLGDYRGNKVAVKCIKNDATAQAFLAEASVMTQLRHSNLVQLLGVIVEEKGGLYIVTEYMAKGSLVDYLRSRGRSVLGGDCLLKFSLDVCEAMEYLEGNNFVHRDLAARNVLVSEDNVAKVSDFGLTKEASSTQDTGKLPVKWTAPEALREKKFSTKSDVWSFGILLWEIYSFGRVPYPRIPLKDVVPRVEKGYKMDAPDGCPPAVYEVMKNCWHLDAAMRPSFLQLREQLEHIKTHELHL
Sequence of Bone morphogenetic protein receptor type-1B (Homo sapiens) (O00238 whole entry): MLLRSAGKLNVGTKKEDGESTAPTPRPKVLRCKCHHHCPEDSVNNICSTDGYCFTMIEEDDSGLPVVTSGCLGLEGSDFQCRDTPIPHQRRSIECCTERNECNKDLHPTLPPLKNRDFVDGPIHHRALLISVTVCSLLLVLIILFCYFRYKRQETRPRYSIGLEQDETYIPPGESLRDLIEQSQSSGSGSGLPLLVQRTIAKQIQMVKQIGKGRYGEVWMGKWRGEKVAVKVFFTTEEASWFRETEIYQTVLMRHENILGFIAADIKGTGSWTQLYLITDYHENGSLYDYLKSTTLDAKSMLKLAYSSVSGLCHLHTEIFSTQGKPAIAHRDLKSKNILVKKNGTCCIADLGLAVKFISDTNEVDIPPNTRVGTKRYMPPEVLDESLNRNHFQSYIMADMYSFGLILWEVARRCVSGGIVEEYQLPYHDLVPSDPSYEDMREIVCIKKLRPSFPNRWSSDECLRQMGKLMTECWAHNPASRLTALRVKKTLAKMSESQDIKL
Sequence of Mitogen-activated protein kinase kinase kinase kinase 1 (Homo sapiens) (Q92918 whole entry, looked up): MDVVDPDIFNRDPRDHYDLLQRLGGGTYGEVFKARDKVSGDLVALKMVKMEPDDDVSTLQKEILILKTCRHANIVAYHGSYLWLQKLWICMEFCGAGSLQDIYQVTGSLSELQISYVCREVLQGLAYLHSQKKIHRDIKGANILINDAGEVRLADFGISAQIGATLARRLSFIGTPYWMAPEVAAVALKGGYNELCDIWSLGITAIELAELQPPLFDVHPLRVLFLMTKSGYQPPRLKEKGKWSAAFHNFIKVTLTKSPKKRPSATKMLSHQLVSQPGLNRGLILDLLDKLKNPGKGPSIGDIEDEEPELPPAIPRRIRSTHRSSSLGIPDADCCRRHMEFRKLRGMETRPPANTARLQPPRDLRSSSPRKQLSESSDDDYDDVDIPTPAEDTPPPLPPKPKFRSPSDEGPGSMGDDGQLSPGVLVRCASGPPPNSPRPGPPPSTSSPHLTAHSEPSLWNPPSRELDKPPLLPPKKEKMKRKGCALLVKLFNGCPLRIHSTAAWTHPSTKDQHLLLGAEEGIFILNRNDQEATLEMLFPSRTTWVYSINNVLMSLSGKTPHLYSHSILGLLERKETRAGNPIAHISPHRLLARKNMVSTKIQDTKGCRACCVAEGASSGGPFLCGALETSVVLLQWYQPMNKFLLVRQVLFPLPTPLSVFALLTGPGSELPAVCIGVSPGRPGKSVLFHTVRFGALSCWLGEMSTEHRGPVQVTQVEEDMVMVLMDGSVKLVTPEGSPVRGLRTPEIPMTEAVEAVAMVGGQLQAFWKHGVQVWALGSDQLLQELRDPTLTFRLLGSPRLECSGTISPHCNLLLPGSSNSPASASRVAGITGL
Sequence of Serine/threonine-protein kinase MARK2 (Homo sapiens) (Q7KZI7 whole entry): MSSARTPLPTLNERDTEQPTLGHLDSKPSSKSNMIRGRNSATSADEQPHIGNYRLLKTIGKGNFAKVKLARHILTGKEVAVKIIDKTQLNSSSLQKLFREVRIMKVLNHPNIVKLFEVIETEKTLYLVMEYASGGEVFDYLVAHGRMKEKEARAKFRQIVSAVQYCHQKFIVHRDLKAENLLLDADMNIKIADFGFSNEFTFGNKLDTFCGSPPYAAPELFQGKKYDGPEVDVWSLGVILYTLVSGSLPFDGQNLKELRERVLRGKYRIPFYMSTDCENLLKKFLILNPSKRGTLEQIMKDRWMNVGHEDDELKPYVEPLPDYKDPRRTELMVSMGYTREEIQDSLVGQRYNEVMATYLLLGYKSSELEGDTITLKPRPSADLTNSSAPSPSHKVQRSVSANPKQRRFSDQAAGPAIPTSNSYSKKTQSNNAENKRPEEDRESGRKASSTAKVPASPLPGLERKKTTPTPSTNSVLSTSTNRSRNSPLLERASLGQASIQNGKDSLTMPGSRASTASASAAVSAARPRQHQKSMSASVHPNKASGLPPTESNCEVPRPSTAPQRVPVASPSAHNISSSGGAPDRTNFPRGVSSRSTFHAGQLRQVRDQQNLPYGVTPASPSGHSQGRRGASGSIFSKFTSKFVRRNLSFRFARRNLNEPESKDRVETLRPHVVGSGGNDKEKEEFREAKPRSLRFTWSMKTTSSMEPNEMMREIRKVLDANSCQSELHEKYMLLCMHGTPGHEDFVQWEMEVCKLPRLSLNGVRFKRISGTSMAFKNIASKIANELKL

`FC(F)(F)c1ccc(Cl)cc1CN1CCNc2ncc(-c3ccnc(N4CCNCC4)c3)cc21`: the inhibition in test [1], in [2], in test [3], in [4], in test [5] and in test [6] was < 50% each time. The inhibition was 74% in test [7]; 97% in test [8]; < 50% in test [9]; < 50% in test [10]; < 50% in [11]; < 50% in [12]. Also, the inhibition in test [13] was < 50%; in [14] it was 67%; in test [15], < 50%; in [16], < 50%; in test [17] it was 81%.

For `CN1CCN(c2ccc(-c3cnc4c(c3)N(Cc3cc(Cl)ccc3Cl)CCN4)cn2)CC1`, the inhibition in test [1], in test [2], in test [3], in [4], in test [5] and in test [6] was < 50% throughout. Further, the inhibition in test [7], in [8], in [9], in test [10], in test [11] and in test [12] was < 50% in each case. Besides, the inhibition in test [13], in test [14], in test [15], in [16] and in test [17] was < 50% in each case.

For `COC1CCN(C(=O)c2ccc(-c3cnc4c(c3)N(Cc3cc(Cl)ccc3C(F)(F)F)CCN4)cc2)CC1`, the inhibition in [2], in [4], in test [7], in test [8], in test [9] and in [12] was < 50% each time. For the same molecule, the inhibition in [13], in test [15] and in test [16] was < 50% each time.

In the case of `O=C(c1ccc(-c2cnc3c(c2)N(Cc2cc(Cl)ccc2C(F)(F)F)CCN3)cc1)N1CCCCC1`, the inhibition in test [2], in [4], in test [7], in [8], in test [9] and in test [12] was < 50% each time. Besides, the inhibition in test [13], in test [15] and in test [16] was < 50% throughout.

`O=C(O)c1ccc(-c2cnc3c(c2)N(Cc2cc(Cl)ccc2C(F)(F)F)CCN3)cc1`: the inhibition in test [2] was 85%; in test [4], < 50%; in [7] it was < 50%; in [8], < 50%; in test [9], < 50%; in test [12] it was < 50%. Moreover, the inhibition in test [13], in test [15] and in test [16] was < 50% in each case.

Regarding `CN1CCN(c2ccc(-c3cnc4c(c3)N(Cc3cc(F)ccc3F)CCN4)cn2)CC1`, the inhibition in [1] was < 50%; in [2], < 50%; in test [3], < 50%; in test [4], 58.5%; in test [5] it was < 50%; in [6], < 50%. Also, the inhibition in test [7], in test [8], in test [9], in test [10], in test [11] and in test [12] was < 50% each time. The inhibition in [13], in [14], in test [15], in [16] and in test [17] was < 50% each time.

Consider `O=C(c1ccc(-c2cnc3c(c2)N(Cc2cc(Cl)ccc2C(F)(F)F)CCN3)cc1)N1CCC(N2CCCC2)CC1`, for which the inhibition in test [2] was 72.3%; in [4], < 50%; in test [7] it was < 50%; in test [8] it was < 50%; in test [9], < 50%; in [10], 88.7%. Besides, the inhibition in test [11] was 73.2%; in test [12] it was < 50%; in test [13] it was < 50%; in test [15] it was < 50%; in test [16], < 50%.

In the case of `CN1CCN(c2ccc(-c3cnc4c(c3)N(Cc3c(F)ccc(F)c3Cl)CCN4)cn2)CC1`, the inhibition in test [1] is < 50%; in [2], < 50%; in test [3], < 50%; in test [4] it was 85%; in test [5], < 50%; in test [6] it was < 50%. In addition, the inhibition in test [7], in test [8], in test [9], in test [10], in test [11] and in test [12] was < 50% each time. For the same molecule, the inhibition in test [13], in test [14], in [15], in test [16] and in test [17] was < 50% each time.

Consider `CC(=O)N1CCN(c2cc(-c3cnc4c(c3)N(Cc3cc(Cl)ccc3C(F)(F)F)CCN4)ccn2)CC1`, for which the inhibition in test [1] is < 50%; in test [2] it was 66%; in test [3] it was < 50%; in test [4], < 50%; in test [5], < 50%; in [6], < 50%. The inhibition in test [7], in test [8], in [9], in test [10], in [11] and in test [12] was < 50% each time. The inhibition in [13], in [14], in test [15], in [16] and in [17] was < 50% in each case.
